# TRPC4 act = TRPC4 (mouse) channel activation. Q9QUQ5. HEK293 TRPC4beta/mu-opioid, Fluo4 calcium fluorescence; stronger effect = higher value. B-score at 10 µM. 310,000 compounds, 0.49% hits;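 active means B-score above 5 SD of library B-scores, and initial fluorescence ratio not above library mean plus 5 SD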;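 further: positive B-score marks a calcium rise read as TRPC4 activation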
#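 Assay system – TRPC4beta and mu-opioid receptor HEK293 stable cells · Measured by – Fluo4 fluorescence, kinetic · Schedule – dye loading 45 min room temperature, 110 s kinetic read · Read-out – B-scored integrated calcium fluorescence ratio · Controls – buffer and maximal DAMGO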
# TRPC4 block = blocks the mouse TRPC4 cation channel. 300,000 compounds, 0.39% hits. AID 2247. HEK293 TRPC4beta/mu-opioid, DAMGO-evoked Fluo4 calcium flux; stronger effect = lower value. B-score at 10 µM;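 active means B-score over 3 SD under the library average, no early fluorescence shift, positive overall ratio signal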
#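 Signal: kinetic Fluo4 fluorescence imaging of calcium influx. Material: stable TRPC4beta/mu-opioid receptor HEK293 cells. Probe or stimulus: DAMGO in two steps, submaximal then maximal.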
# TRPC6 activator = activates the mouse TRPC6 cation channel | B-score at 10 µM | Q61143 | HEK293-TRPC6 membrane potential dye fluorescence; stronger effect = higher value | 310,000 compounds, 0.13% hits;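 active means B-score of the integrated fluorescence ratio above library mean plus 3 SD, and starting fluorescence ratio within library mean plus 5 SD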;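 further: higher score means more depolarization so channel activation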
# TRPC4 PAM = allosteric potentiators of mouse TRPC4 channel; Q9QUQ5; HEK293 TRPC4beta/mu-opioid, DAMGO EC20, Fluo-4 Ca2+ flux; stronger effect = higher value; B-score at 10 µM; 310,000 compounds, 0.42% hits; AID 2227;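 active means B-score of calcium response area above 5 SD of library B-scores, with initial fluorescence ratio within 5 SD of library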
# TRPC6 inh = mouse TRPC6 channel inhibition. 310,000 compounds, 1.1% hits. B-score at 10 µM. HEK293-TRPC6, membrane potential dye, ACh-evoked depolarization; stronger effect = lower value. AID 2553. Q61143;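 active means B-score under library mean minus 3 SD, initial fluorescence not abnormally high, positive integrated signal ratio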;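 further: B-score derived from integrated fluorescence ratio over the kinetic read; more negative B-score means stronger inhibition of depolarization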
# TRPC4 sel inh 2 = second selectivity test of TRPC6 inhibitors: effect on mouse TRPC4; shares compounds with TRPC6 inh; HEK293 TRPC4/MOR, membrane potential dye fluorescence; channel activated by saturating DAMGO dose; inhibition, % at 10 µM; 920 compounds, 42% hits;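 active means compounds whose fluorescence signal differed from control wells by over 3 SD, either direction, in both duplicate plates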
# TRPC4 spec = selectivity of TRPC6 inhibitors: effect on mouse TRPC4. HEK293 TRPC4/mu-opioid, membrane potential fluorescence. 920 compounds, 61% hits. shares compounds with TRPC6 inh. activity change, negative = inhibition, % at 10 µM;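 active means rise or fall in signal beyond 3 SD of buffer-only wells in both replicate plates, either sign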;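 further: integrated kinetic ratio of fluorescence range over baseline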
# HEK293 MPD ctr 2-1 = second check of TRPC6 inhibitor effects in parental HEK293 cells; shares compounds with TRPC6 inh; parental HEK293 membrane potential dye fluorescence; maximal acetylcholine challenge after compound addition; signal change vs control, % at 10 µM; 920 compounds, 31% hits; AID 2779;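 active means membrane potential signal moving either way by over 3 SD of the maximum-effect control, in both duplicate plates, meaning non-specific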
# HEK293 MPD ctr-1 = parental HEK293 nonspecific activity of TRPC6 inhibitors | membrane potential signal change, % at 10 µM | 920 compounds, 60% hits | parental HEK293 membrane potential dye fluorescence | shares compounds with TRPC6 inh;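 active means membrane potential signal shifting up or down by more than 3 SD of buffer-only wells, on both duplicate plates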
# HEK293 MPD ctr-2 = counter-screen for TRPC6 modulators: effect in parental HEK293 cells. membrane potential dye fluorescence. AID 488924. 2,400 compounds, 51% hits. membrane potential signal change, % at 10 µM. shares compounds with TRPC6 inh;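 active means membrane potential signal moves up or down beyond 5 SD from buffer-only wells, on both duplicate plates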
# HEK293 MPD ctr 2-2 = parental HEK293 nonspecific activity of TRPC6 modulators, second screen; shares compounds with TRPC6 inh; inhibition, % at 10 µM; membrane potential dye fluorescence; after compound, maximal acetylcholine stimulation; 2,400 compounds, 14% hits;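 active means membrane potential signal drops by more than 5 SD from the mean control signal, in both duplicate plates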
# TRPC4 ctr mod = mouse TRPC4 off-target activity of TRPC6 modulators. shares compounds with TRPC6 inh. HEK293 TRPC4/mu-opioid, membrane potential fluorescence. percent change from control (negative = decrease, positive = increase), % at 10 µM. 2,400 compounds, 69% hits;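 active means membrane potential signal moved up or down beyond 5 SD of buffer control wells, in both duplicate plates, actives on both sides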
# TRPC4/MOR inh 2 = mouse TRPC4 off-target activity of TRPC6 modulators, second screen. shares compounds with TRPC6 inh. HEK293 TRPC4/mu-opioid, membrane potential dye fluorescence; stimulated with maximal-effect DAMGO. inhibition, % at 10 µM. 2,400 compounds, 55% hits. AID 488928;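 active means drop in membrane potential signal beyond 5 SD of the control wells in both duplicate plates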;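 further: TRPC4 counter screen for TRPC6 hits run under conditions tuned for TRPC6 not TRPC4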
# TRPC6 inh conf = confirmation of mouse TRPC6 inhibitors; shares compounds with TRPC6 inh; HEK293-TRPC6, membrane potential dye, ACh-evoked depolarization; inhibition, % at 10 µM; 3,300 compounds, 43% hits; AID 488960;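 active means fluorescence ratio falls more than 5 SD below the full-stimulation control mean, in both duplicate runs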;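 further: integrated fluorescence ratio of peak minus minimum over baseline after agonist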
# TRPC6 act confirm = confirmation of mouse TRPC6 activators; HEK293-TRPC6 membrane potential dye fluorescence, FDSS; shares compounds with TRPC6 inh; AID 488961; activation, % at 10 µM; 2,800 compounds, 11% hits;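 active means ratio signal rise beyond 5 SD above unstimulated control wells' mean, seen in both duplicate runs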
# Hits are given with their value; n = inactive; x = not tested or not shown. Only some compounds are listed: those with a hit (about 2.3% of all), similar ones and a draw of the others.
SMILES,TRPC4 act,TRPC4 block,TRPC6 activator,TRPC4 PAM,TRPC6 inh,HEK293 MPD ctr-2,HEK293 MPD ctr 2-2,TRPC4 ctr mod,TRPC4/MOR inh 2,TRPC6 inh conf,TRPC6 act confirm,others
COc1cc(CN2CCN(Cc3ccc(SC)cc3)CC2)cc(OC)c1O,n,n,n,n,n,x,x,x,x,x,x,
O=C(C1CCCO1)N1CCN(c2ccccn2)CC1 (stereo not drawn),n,n,n,n,n,x,x,x,x,x,x,
COc1ccc(S(=O)(=O)NC(C)C(=O)Nc2ccc3c(c2)OCO3)cc1OC (stereo not drawn),n,n,n,n,n,x,x,x,x,x,x,
CSc1cccc(NC(=S)N2CCC(N(C)C3CCCCCC3)CC2)c1,n,n,n,n,-7.8,x,x,x,x,n,n,TRPC4 sel inh 2=58%;TRPC4 spec=n;HEK293 MPD ctr 2-1=n;HEK293 MPD ctr-1=0.9%
CC(=O)c1c2c3c(cccc3n(C)c1=O)C(=O)c1ccccc1-2,n,n,n,n,n,x,x,x,x,x,x,
CC(=O)N(c1ccc(C)cc1)c1nc(C)cc(C)c1C#N,n,n,n,n,n,x,x,x,x,x,x,
COc1ccc(COC(=O)N/N=C/c2cccs2)cc1,n,n,n,n,n,x,x,x,x,x,x,
N#C/C(=C\c1c(N2CCN(c3ccccc3)CC2)nc2ccccn2c1=O)S(=O)(=O)c1ccccc1,n,n,n,n,n,x,x,x,x,x,x,
O=C(CN1C(=O)CSc2ccc(S(=O)(=O)N3CCCCC3)cc21)NCc1ccccc1Cl,n,n,n,n,n,x,x,x,x,x,x,
O=C(NC(Nc1ncc(S(=O)(=O)c2ccc([N+](=O)[O-])cc2)s1)(C(F)(F)F)C(F)(F)F)c1ccc(Cl)cc1,n,n,n,n,-8.16,x,x,x,x,67.6%,n,TRPC4 sel inh 2=65.0%;TRPC4 spec=9.8%;HEK293 MPD ctr 2-1=n;HEK293 MPD ctr-1=5.0%
CCOC(=O)c1c(NC(=O)c2ccco2)sc2c1CCCCC2,n,n,n,n,n,x,x,x,x,x,x,
Cc1cccc(Cn2c(C)nc3c(N)c(C)c(C)cc32)c1,n,n,n,n,n,x,x,x,x,x,x,
O=C(Nc1ccccc1Oc1cccnc1)C1CCCN(Cc2ccc(F)cc2)C1 (stereo not drawn),n,-6,n,n,-6.4,176%,n,31%,46%,n,x,
N#C/C(=C/c1ccc(N2CCCCC2)o1)C(=O)Nc1ccc2ccccc2c1,n,n,80,n,n,844%,n,233%,n,n,274%,
NCC12CC3CC(C1)CC(c1ccc(Br)cc1)(C3)C2,n,n,n,n,-8.6,x,x,x,x,62%,n,TRPC4 sel inh 2=44%;TRPC4 spec=-10%;HEK293 MPD ctr 2-1=n;HEK293 MPD ctr-1=-178%
CCN(CC)CCCNc1nc2cc(OC)c(OC)cc2c2nc(-c3cccnc3)nn12,n,n,n,n,-8,x,x,x,x,77%,n,TRPC4 sel inh 2=65%;TRPC4 spec=-30%;HEK293 MPD ctr 2-1=-68%;HEK293 MPD ctr-1=-446%
